ChEMBL document CHEMBL3763127, “Design, synthesis and biological evaluation of novel asperphenamate derivatives” (Eur J Med Chem, 2016)
The source made the active and inactive calls. No cut-off for these calls is given here.

Legend:
Bel-7402 [1] = experiment: Induction of apoptosis in human Bel7402 cells assessed as accumulation at subG1 phase at 20 uM after 72 hrs by PI staining-based flow cytometric analysis (reference value: 2.87%); assay type: functional
Bel-7402 [2] = experiment: Induction of apoptosis in human Bel7402 cells assessed as accumulation at subG1 phase at 20 uM after 48 hrs by PI staining-based flow cytometric analysis (reference value: 2.87%); assay type: functional
HeLa [3] = experiment: Induction of apoptosis in human HeLa cells assessed as accumulation at subG1 phase at 20 uM after 48 hrs by PI staining-based flow cytometric analysis (reference value: 2.89%); assay type: functional
MCF7 [4] = experiment: Induction of autophagy in human MCF7 cells assessed as increase in LC3-2 level at 5 to 10 uM after 48 hrs by Western blot analysis; assay type: functional, cell-based
Summary of the method: (§1)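 Cells were treated with or without compound for 48 h: MCF-7 at 5 and 10 µM, HeLa and BEL-7402 at 20 and 40 µM. Total protein (10 µg) in SDS sample buffer (pH 6.8) was run on 8–15% SDS-PAGE and transferred to PVDF. LC3-I/LC3-II were probed with HRP secondary antibody and ECL detection. The assay was repeated at least three times.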

MCF7 [5] = experiment: Induction of autophagy in human MCF7 cells at 10 uM after 72 hrs by MDC staining-based flow cytometric analysis (reference value: 2.54%); assay type: functional
MCF7 [6] = experiment: Induction of autophagy in human MCF7 cells at 5 uM after 72 hrs by MDC staining-based flow cytometric analysis (reference value: 2.54%); assay type: functional
MCF7 [7] = experiment: Induction of autophagy in human MCF7 cells assessed as increase in autophagosome formation at 5 and 10 uM after 72 hrs by MDC staining-based fluorescence microscopic analysis; assay type: functional, cell-based
MCF7 [8] = experiment: Induction of autophagy in human MCF7 cells assessed as increase in autophagosome formation at 5 and 10 uM after 72 hrs by AO staining-based fluorescence microscopic analysis; assay type: functional, cell-based
Summary of the method: (§2)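 Cells in RPMI 1640/10% FBS were exposed to compound or 0.1% DMSO for 72 h: MCF-7 at 5 and 10 µM, HeLa and BEL-7402 at 20 and 40 µM. They were incubated with […] acridine orange for 15 min, washed with PBS, and acidic vesicles were imaged by inverted fluorescence microscopy.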

MCF7 [9] = experiment: Induction of cell cycle arrest in human MCF7 cells assessed as accumulation at S phase at 10 uM after 72 hrs by PI staining-based flow cytometric analysis (reference value: 27.09%); assay type: functional
MCF7 [10] = experiment: Induction of cell cycle arrest in human MCF7 cells assessed as accumulation at G0/G1 phase at 10 uM after 72 hrs by PI staining-based flow cytometric analysis (reference value: 50.76%); assay type: functional
MCF7 [11] = experiment: Induction of cell cycle arrest in human MCF7 cells assessed as accumulation at G2/M phase at 10 uM after 48 hrs by PI staining-based flow cytometric analysis (reference value: 19.85%); assay type: functional
MCF7 [12] = experiment: Induction of cell cycle arrest in human MCF7 cells assessed as accumulation at S phase at 10 uM after 48 hrs by PI staining-based flow cytometric analysis (reference value: 27.09%); assay type: functional
MCF7 [13] = experiment: Induction of cell cycle arrest in human MCF7 cells assessed as accumulation at G2/M phase at 10 uM after 24 hrs by PI staining-based flow cytometric analysis (reference value: 19.85%); assay type: functional
MCF7 [14] = experiment: Induction of cell cycle arrest in human MCF7 cells assessed as accumulation at S phase at 10 uM after 24 hrs by PI staining-based flow cytometric analysis (reference value: 27.09%); assay type: functional
MCF7 [15] = experiment: Induction of cell cycle arrest in human MCF7 cells assessed as accumulation at G0/G1 phase at 10 uM after 24 hrs by PI staining-based flow cytometric analysis (reference value: 50.76%); assay type: functional
MCF7 [16] = experiment: Induction of apoptosis in human MCF7 cells assessed as accumulation at subG1 phase at 10 uM after 24 hrs by PI staining-based flow cytometric analysis (reference value: 2.98%); assay type: functional
MCF7 [17] = experiment: Induction of cell cycle arrest in human MCF7 cells assessed as accumulation at G0/G1 phase at 10 uM after 48 hrs by PI staining-based flow cytometric analysis (reference value: 50.76%); assay type: functional
MCF7 [18] = experiment: Cytotoxicity against human MCF7 cells after 3 days by MTT assay; assay type: functional, cell-based; conditions: MCF7, 72 h
Summary of the method: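 MCF-7, HeLa and BEL-7402 cells were grown in RPMI 1640 with 10% heat-inactivated FBS, 1 mM glutamine and penicillin/streptomycin at 37 °C under 5% CO2. They were exposed to compound for 3 days, then read by MTT at 570 nm. Viability was taken as treated/control absorbance, and IC50 was derived from it. Values are mean SD of three independent experiments.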

HeLa [19] = experiment: Induction of autophagy in human HeLa cells assessed as increase in autophagosome formation at 20 and 40 uM after 72 hrs by AO staining-based fluorescence microscopic analysis; assay type: functional, cell-based; summary of the method: as §2
Bel-7402 [20] = experiment: Induction of autophagy in human Bel7402 cells assessed as increase in LC3-2 level at 20 and 40 uM after 48 hrs by Western blot analysis; assay type: functional, cell-based; summary of the method: as §1
MCF7 [21] = experiment: Potency index, ratio of IC50 for cisplatin to IC50 for test compound for cytotoxicity against human MCF7 cells; assay type: functional
[22] = Potency index, ratio of IC50 for cisplatin to IC50 for test compound for cytotoxicity against human Bel7402 cells; assay type: functional, Bel-7402
Bel-7402 [23] = experiment: Induction of autophagy in human Bel7402 cells assessed as autophagic cell formation at 40 uM after 72 hrs by MDC staining-based flow cytometric analysis (reference value: 3.94%); assay type: functional
Bel-7402 [24] = experiment: Induction of autophagy in human Bel7402 cells assessed as autophagic cell formation at 20 uM after 72 hrs by MDC staining-based flow cytometric analysis (reference value: 3.94%); assay type: functional
HeLa [25] = experiment: Induction of cell cycle arrest in human HeLa cells assessed as accumulation at G2/M phase at 20 uM after 72 hrs by PI staining-based flow cytometric analysis (reference value: 25.44%); assay type: functional
HeLa [26] = experiment: Induction of cell cycle arrest in human HeLa cells assessed as accumulation at G0/G1 phase at 20 uM after 72 hrs by PI staining-based flow cytometric analysis (reference value: 45.70%); assay type: functional
Bel-7402 [27] = experiment: Induction of cell cycle arrest in human Bel7402 cells assessed as accumulation at G2/M phase at 20 uM after 48 hrs by PI staining-based flow cytometric analysis (reference value: 22.26%); assay type: functional
Bel-7402 [28] = experiment: Induction of cell cycle arrest in human Bel7402 cells assessed as accumulation at S phase at 20 uM after 48 hrs by PI staining-based flow cytometric analysis (reference value: 25.01%); assay type: functional
Bel-7402 [29] = experiment: Induction of cell cycle arrest in human Bel7402 cells assessed as accumulation at G0/G1 phase at 20 uM after 48 hrs by PI staining-based flow cytometric analysis (reference value: 49.44%); assay type: functional
HeLa [30] = experiment: Induction of cell cycle arrest in human HeLa cells assessed as accumulation at G0/G1 phase at 20 uM after 48 hrs by PI staining-based flow cytometric analysis (reference value: 45.70%); assay type: functional

Cc1ccc(S(=O)(=O)N[C@H](Cc2ccccc2)C(=O)OC[C@H](Cc2ccccc2)NC(=O)c2ccccc2)cc1
Activity (Bel-7402 [1]): 3.78%
Activity (Bel-7402 [2]): 3.01%
Activity (HeLa [3]): 2.12%
Activity (MCF7 [4]): Active
Activity (MCF7 [5]): 56.08%
Activity (MCF7 [6]): 40.31%
Activity (MCF7 [7]): Active
Activity (MCF7 [8]): Active
Activity (MCF7 [9]): 28.08%
Activity (MCF7 [10]): 48.05%
Activity (MCF7 [11]): 20.05%
Activity (MCF7 [12]): 28.07%
Activity (MCF7 [13]): 19.09%
Activity (MCF7 [14]): 24.98%
Activity (MCF7 [15]): 52.57%
Activity (MCF7 [16]): 3.38%
Activity (MCF7 [17]): 48.81%
IC50 (MCF7 [18]): 5.87 µM
Activity (HeLa [19]): Active
Activity (Bel-7402 [20]): Active
Ratio IC50 (MCF7 [21]): 3
Ratio IC50 [22]: 1.6
Activity (Bel-7402 [23]): 48.25%
Activity (Bel-7402 [24]): 23.66%
Activity (HeLa [25]): 21.52%
Activity (HeLa [26]): 48.1%
Activity (Bel-7402 [27]): 22.8%
Activity (Bel-7402 [28]): 26.01%
Activity (Bel-7402 [29]): 47.63%
Activity (HeLa [30]): 50.15%
